proKLK7 act = proKLK7 (human) activation, primary screen; P49862; purified proKLK7, EDANS-DABCYL substrate fluorescence; 100% is mature enzyme control, 0% vehicle; 370,000 tested, 0.9% active; AID 652039; activation, % at 7 µM;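 active = activation above the mean of all tested compounds plus 3 SD, computed per campaign excluding outliers beyond control limits, cut at about 13% in these data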
Target sequence (P49862 whole entry, looked up): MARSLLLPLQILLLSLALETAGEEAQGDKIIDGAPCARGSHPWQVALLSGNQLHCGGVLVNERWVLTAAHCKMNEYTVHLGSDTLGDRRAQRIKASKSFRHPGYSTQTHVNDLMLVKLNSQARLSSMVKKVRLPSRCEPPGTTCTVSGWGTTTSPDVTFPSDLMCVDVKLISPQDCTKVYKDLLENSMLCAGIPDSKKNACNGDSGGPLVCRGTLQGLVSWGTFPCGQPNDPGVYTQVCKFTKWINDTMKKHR
procasp7 counter = counter-screen for procaspase-3 activators: activators of human procaspase-7; P55210; recombinant procaspase-7, Ac-DEVD-pNA absorbance 405 nm; D23A/D198A/D206A triple mutant, cannot self-cleave; scale: DMSO 0, 5 µM enzyme 100; 330,000 tested, 0.093% active; activation, % at 8.5 µM;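 active = percent activation above the screen-wide mean plus 3 SD, cut at about 25% in these data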
Target sequence (P55210 whole entry D23A/D198A/D206A): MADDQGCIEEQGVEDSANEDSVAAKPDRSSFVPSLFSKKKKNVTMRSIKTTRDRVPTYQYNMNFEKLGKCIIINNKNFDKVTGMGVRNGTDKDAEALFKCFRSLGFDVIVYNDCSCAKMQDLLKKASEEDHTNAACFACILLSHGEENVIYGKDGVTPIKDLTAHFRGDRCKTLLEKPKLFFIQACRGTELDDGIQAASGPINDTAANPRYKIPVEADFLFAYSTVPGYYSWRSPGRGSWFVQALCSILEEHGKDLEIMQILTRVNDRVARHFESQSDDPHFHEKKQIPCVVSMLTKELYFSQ
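Assay system – Uncleavable procaspase-7 mutant enzyme · Quantity – 2 µM procaspase-7 mutant as dispensed · Times – 1 h preincubation, 2 h reaction · Dosing – single nominal 8.5 µM compound dose, 0.8% DMSO final · Buffer or medium – Zinc-free 50 mM HEPES buffer, pH 7.4, with NaCl and Triton X-100 · Detection – Epi-absorbance of released pNA at 405 nm, two timepoints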
procasp3 activ = activators of human procaspase-3 | 330,000 tested, 0.11% active | P42574 | activation, % at 8.5 µM | recombinant procaspase-3 D3A, Ac-DEVD-pNA absorbance 405 nm;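 active = activation above the mean of all tested compounds plus 3 SD, cut at about 21% in these data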;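 note: 0% = DMSO alone and 100% = DMSO wells spiked with extra 5 µM PC-3 D3A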
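Test system: Procaspase-3 D3A mutant, all three cleavage aspartates alanine | Dosing: Single dose, 8.5 µM nominal compound, 0.8% DMSO | Schedule: 1 h preincubation, 2 h reaction | Technique: 405 nm absorbance of p-nitroaniline, reads at 0 and 120 min | Repeats: One well per compound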
Neddylation inh = blocks human cullin neddylation | P61081+Q13564 | TR-FRET cullin neddylation, biochemical | calls only at 25 µM | 360,000 tested, 0.58% active | AID 651699; in the data active = inhibition above about 36%
Neddyl inh conf = cullin neddylation inhibition, confirmation; shares compounds with Neddylation inh; TR-FRET cullin neddylation biochemical assay; calls only at 25 µM; 1,800 tested, 13% active; in the data active = inhibition above about 40%;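 note: neddylation substrate is the cullin 1 ring ligase complex with SKP2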
* marks the source's active call; other numbers are inactive results; i = inactive; / = no result shown; + = active, no number. Shown are actives, neighbours in structure and some others; about 1.6% of the full set was active somewhere.

SMILES	proKLK7 act	procasp7 counter	procasp3 activ	Neddylation inh	Neddyl inh conf
Cc1c(Cl)ccc2sc(NC(=O)c3ccco3)nc12	1	1	-4	+	i
O=C(c1ccncc1)N1CC[C@H]2[C@H](CCCN2Cc2ccccc2)C1	0	/	/	/	/
Cc1cc(-c2ccc3c(c2)COc2c4ccccc4nn2-3)on1	-2	3	1	+	i
COc1ccc2[nH]c(=O)c(CN(Cc3nnnn3Cc3ccccc3)CC3CCCO3)cc2c1 (stereo not given)	1	-21	-11	+	i
COc1ccc(CN2CN3Cc4ccc(C)cc4C3CS2(=O)=O)cc1 (stereo not given)	0	/	/	/	/
O=C(N/N=C/c1cn(-c2ccccc2)nc1-c1ccccc1)c1ccco1	2	4	-6	+	i
CCN(CC)CCNC(=O)Cn1c(-c2ccccn2)nc2ccccc21	0	-7	-7	+	+
CC(C)CC1NC(=O)N(CC(=O)N(C)C2CCCCC2)C1=O (stereo not given)	1	1	6	i	/
Cc1ccc(C(=O)N/C(=C/c2ccc(-c3cc(C(F)(F)F)ccc3Cl)o2)C(=O)NCc2cccnc2)cc1	-5	8	4	+	/
CCC(=O)Nc1cc2c(C)cc(=O)oc2cc1C	0	9	2	+	/
O=S(=O)(Nc1ccc(-c2nc3ccccc3o2)cc1)c1ccccc1	0	4	-5	+	/
Cc1cccc(S(=O)(=O)N2CCn3cccc3C2C)c1 (stereo not given)	0	-7	7	i	/
COC(=O)c1c(NC(=O)C2CC2)sc(C(=O)Nc2ccccc2)c1C	0	0	2	i	/
CCS(=O)(=O)Nc1ccc(C2=NN(C(=O)c3ccco3)C(c3cccs3)C2)cc1 (stereo not given)	-5	8	-8	+	i
Cc1[nH]c2ccc(C(=O)OC(C)C(=O)N(C)c3ccccc3)cc2c1C (stereo not given)	/	2	2	+	i
Cc1c(O)c(CN2CCCC2)cc2c1oc(=O)c1ccccc12	0	-5	0	i	/
Cc1ccn2cc(-c3cccc(NS(C)(=O)=O)c3)nc2c1	2	2	10	+	i
COc1cc2ccc(=O)oc2c(CC=C(C)C)c1OC	3	10	2	i	/
Cn1cc(-c2ccc(Cl)cc2)cc(C#N)c1=O	-1	5	8	+	i
CC(=O)Nc1ccc2nc(-c3ccccc3)cn2c1	1	1	-5	+	i
CCCCCn1nnnc1C1(C)Cn2nccc2C(=O)N1Cc1ccco1 (stereo not given)	1	/	/	/	/
O=C(c1c(F)cccc1F)N(Cc1ccccn1)C1CC1	0	4	5	i	/
CS(=O)(=O)Nc1ccc(C2=NN(C(=O)c3ccco3)C(c3ccccc3F)C2)cc1 (stereo not given)	-1	-8	-11	+	i
N#CC1=C(N)Nc2nc3ccccc3n2C1c1ccc(Cl)cc1 (stereo not given)	2	-4	-1	+	i
COc1cccc(-n2c(N)c(C(=O)Nc3c(C)n(C)n(-c4ccccc4)c3=O)c3nc4ccccc4nc32)c1	-1	7	-12	+	i
SMILES	proKLK7 act	procasp7 counter	procasp3 activ	Neddylation inh	Neddyl inh conf
O=S1(=O)c2ccc(N3CCCC3)cc2Oc2ccccc2CN1Cc1cn(Cc2ccc(F)cc2)nn1	0	/	/	/	/
COc1cc2c(c(OC)c1)C(=O)O[C@H](C)C[C@@H]1O[C@H]1CCCCC(=O)C2	1	/	/	/	/
COCC(=O)N[C@@H]1C[C@@H]2O[C@H](CO)CC[C@@H]2O[C@@H]1CCc1ccc(-c2ccccc2)cc1	0	/	/	/	/
COc1cc(/C=C/C(=O)OCC(=O)Nc2cc(S(=O)(=O)N3CCCCC3)ccc2C)ccc1O	-4	3	-4	+	i
Cc1n[nH]c(C)c1S(=O)(=O)NCCc1cccc(F)c1	0	/	/	/	/
COC(=O)N/N=C/c1cc(N=Nc2ccccc2)ccc1O	0	-12	-10	i	/
CC(=O)Nc1nc(CC(C)C)cc(-c2ccco2)c1C#N	2	12	-2	+	i
Cc1cc(C)c(C#N)c(N2CCOCC2)n1	-1	-2	-3	+	+
COc1ccc(-c2[nH]c(-c3ccc(C(=O)O)cc3)nc2-c2ccccc2)cc1	3	3	7	/	/
CCCCC(=O)OCC(=O)N1N=C(c2c[nH]c3ccccc23)C(O)C1c1ccc(OC)cc1 (stereo not given)	-1	-9	-10	+	i
COc1ccc(/C=N\NC(=O)c2cccc([N+](=O)[O-])c2)cc1Cn1cc([N+](=O)[O-])cn1	0	4	4	/	/
O=c1oc(-c2ccccc2)cc2ccccc12	-2	/	/	i	/
Nc1nccc(/C=C/c2ccc(Cl)cc2)n1	6	10	-2	+	i
COC(=O)C1=CN(c2ccc(OC)cc2)C=C(C(=O)OC)C1c1cc(OC)c(OC)cc1OC	0	9	2	+	/
Cc1ccc(/C=C/c2nnc(-c3ccccc3)o2)cc1	-1	1	-8	i	/
COc1ccc(S[C@]2(C(=O)N3CCOCC3)CC(=O)N(c3ccccc3)[C@@H]2c2ccc(OC)cc2)cc1	2	/	/	/	/
COC(=O)C1CN(C2CCCC2)CCS(=O)(=O)N1Cc1ccc(F)cc1 (stereo not given)	0	/	/	/	/
O=C(Nc1c2c(nn1-c1ccc([N+](=O)[O-])cc1)CS(=O)(=O)C2)c1ccco1	0	-2	-6	i	/
Cc1cc(C)c2c(N)c(C(=O)c3ccccc3)oc2n1	1	-12	-3	i	/
Cc1ccc(-c2nc(N/N=C/c3cccnc3)c3ccccc3n2)cc1	-2	-2	-3	i	/
Cc1ccc(Oc2coc3cc(OC(=O)c4cccs4)ccc3c2=O)cc1	45*	7	-5	i	/
CCCC(C(=O)Nc1ccc2c(C)cc(=O)oc2c1)c1ccccc1 (stereo not given)	2	7	-7	+	i
O=C(COC(=O)/C=C/c1cccc(F)c1)Nc1cccc(S(=O)(=O)NC2=NCCCCC2)c1	0	-2	13	i	/
